Results: ChEMBL document CHEMBL3779828, “Discovery of the Aryl-phospho-indole IDX899, a Highly Potent Anti-HIV Non-nucleoside Reverse Transcriptase Inhibitor” (J Med Chem, 2016)
Converted amounts (≈) assume the structure as drawn.

What was measured:
[1] = Antiviral activity against HIV1 BH10 harboring wild type reverse transcriptase infected in primary MT4 cells assessed as inhibition of virus-induced cytopathogenicity after 4 days by MTS assay; assay type: functional, cell-based, Human immunodeficiency virus type 1 BH10; conditions: Human immunodeficiency virus 1, MT4, 96 h
[2] = tested on: Human immunodeficiency virus 1; assay: Antiviral activity against HIV1 harboring reverse transcriptase Y181C mutant infected in primary MT4 cells assessed as inhibition of virus-induced cytopathogenicity after 4 days by MTS assay; assay type: functional, organism-based; conditions: Human immunodeficiency virus 1, MT4, 96 h
[3] = tested on: Human immunodeficiency virus 1; assay: Antiviral activity against HIV1 harboring reverse transcriptase K103N mutant infected in primary MT4 cells assessed as inhibition of virus-induced cytopathogenicity after 4 days by MTS assay; assay type: functional, organism-based; conditions: Human immunodeficiency virus 1, MT4, 96 h
[4] = tested on: Human immunodeficiency virus 1; assay: Antiviral activity against HIV1 harboring reverse transcriptase Y181C/K103N double mutant infected in primary MT4 cells assessed as inhibition of virus-induced cytopathogenicity after 4 days by MTS assay; assay type: functional, organism-based; conditions: Human immunodeficiency virus 1, MT4, 96 h
[5] = Aqueous solubility of the compound at pH 7; assay type: physicochemical; conditions: aqueous medium
[6] = Cmax in fasted Sprague-Dawley rat at 2 mg/kg, iv after 0.083 to 24 hrs by LC-MS/MS method; assay type: ADME, organism-based; parameters: dose 2 mg/kg, route intravenous; conditions: in vivo
[7] = Cmax in fasted Sprague-Dawley rat at 10 mg/kg, po after 0.083 to 24 hrs by LC-MS/MS method; assay type: ADME, organism-based; parameters: dose 10 mg/kg, route oral; conditions: in vivo
How it was run: (§1)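 Fasted Sprague Dawley rats received 10 mg/kg orally in 10% dimethylacetamide/10% ethanol/80% PEG400. Plasma was stored at -70 °C until LC-MS/MS quantitation. Values are mean parameters (n=3 or 2).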

[8] = Cmax in fed beagle dog at 1 mg/kg, iv after 0.083 to 24 hrs by LC-MS/MS method; assay type: ADME, organism-based, Canis lupus familiaris; parameters: dose 1 mg/kg, route intravenous; conditions: in vivo
How it was run: (§2)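 Fed beagle dogs and fed male cynomolgus monkeys were dosed at 1 mg/kg IV or 5 mg/kg PO in 10% dimethylacetamide/10% ethanol/80% PEG400. Femoral-vein blood was drawn predose and at 0.083–24 h into lithium-heparin tubes. Plasma was stored at -70 °C and parent drug was measured by LC-MS/MS. Values are mean parameters (n=3 or 2).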

[9] = Cmax in fed beagle dog at 5 mg/kg, po after 0.083 to 24 hrs by LC-MS/MS method; assay type: ADME, organism-based, Canis lupus familiaris; parameters: dose 5 mg/kg, route oral; conditions: in vivo; how it was run: as §2
[10] = Cmax in fed cynomolgus monkey at 1 mg/kg, iv after 0.083 to 24 hrs by LC-MS/MS method; assay type: ADME, organism-based, Macaca fascicularis; parameters: dose 1 mg/kg, route intravenous; conditions: in vivo; how it was run: as §2
[11] = Cmax in fed cynomolgus monkey at 5 mg/kg, po after 0.083 to 24 hrs by LC-MS/MS method; assay type: ADME, organism-based, Macaca fascicularis; parameters: dose 5 mg/kg, route oral; conditions: in vivo; how it was run: as §2
[12] = Tmax in fed cynomolgus monkey at 5 mg/kg, po by LC-MS/MS method; assay type: ADME, organism-based, Macaca fascicularis; conditions: in vivo; how it was run: as §2
[13] = Half life in fasted Sprague-Dawley rat at 2 mg/kg, iv by LC-MS/MS method; assay type: ADME, organism-based; conditions: in vivo
[14] = Half life in fasted Sprague-Dawley rat at 10 mg/kg, po by LC-MS/MS method; assay type: ADME, organism-based; conditions: in vivo; how it was run: as §1
[15] = Half life in fed beagle dog at 1 mg/kg, iv by LC-MS/MS method; assay type: ADME, organism-based, Canis lupus familiaris; conditions: in vivo; how it was run: as §2
[16] = Half life in fed beagle dog at 5 mg/kg, po by LC-MS/MS method; assay type: ADME, organism-based, Canis lupus familiaris; conditions: in vivo; how it was run: as §2
[17] = Half life in fed cynomolgus monkey at 1 mg/kg, iv by LC-MS/MS method; assay type: ADME, organism-based, Macaca fascicularis; conditions: in vivo; how it was run: as §2
[18] = Half life in fed cynomolgus monkey at 5 mg/kg, po by LC-MS/MS method; assay type: ADME, organism-based, Macaca fascicularis; conditions: in vivo; how it was run: as §2
[19] = Clearance in fasted Sprague-Dawley rat at 2 mg/kg, iv after 0.083 to 24 hrs by LC-MS/MS method; assay type: ADME, organism-based; conditions: in vivo
[20] = Clearance in fed beagle dog at 1 mg/kg, iv after 0.083 to 24 hrs by LC-MS/MS method; assay type: ADME, organism-based, Canis lupus familiaris; conditions: in vivo; how it was run: as §2
[21] = Clearance in fed cynomolgus monkey at 1 mg/kg, iv after 0.083 to 24 hrs by LC-MS/MS method; assay type: ADME, organism-based, Macaca fascicularis; conditions: in vivo; how it was run: as §2
[22] = Oral bioavailability in fed beagle dog at 5 mg/kg after 0.083 to 24 hrs by LC-MS/MS method; assay type: ADME, organism-based, Canis lupus familiaris; conditions: in vivo; how it was run: as §2
[23] = Oral bioavailability in fed cynomolgus monkey at 5 mg/kg after 0.083 to 24 hrs by LC-MS/MS method; assay type: ADME, organism-based, Macaca fascicularis; conditions: in vivo; how it was run: as §2
[24] = Half life in rat hepatocytes; assay type: ADME, cell-based, Hepatocyte
How it was run: (§3)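 Metabolic stability was measured in hepatocytes as the half-life (min) of parent compound depletion. Values come from independent experiments using hepatocytes from 5 to 7 donors.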

[25] = Half life in dog hepatocytes; assay type: ADME, cell-based, Canis lupus familiaris, Hepatocyte; how it was run: as §3
[26] = Half life in monkey hepatocytes; assay type: ADME, cell-based, Macaca mulatta, Hepatocyte; conditions: rhesus monkey; how it was run: as §3
[27] = tested on: Human immunodeficiency virus 1; assay: Potency index, ratio of EFV EC50 to compound EC50 for HIV1 harboring reverse transcriptase K103N mutant; assay type: functional
[28] = tested on: Human immunodeficiency virus 1; assay: Potency index, ratio of EFV EC50 to compound EC50 for HIV1 harboring reverse transcriptase Y181C/K103N double mutant; assay type: functional

SMILES: O=C1Nc2ccc(Cl)cc2[C@@](C#CC2CC2)(C(F)(F)F)O1 [EFAVIRENZ]
- EC50 [1]: 0.7 nM
- EC50 [2]: 1.8 nM
- EC50 [3]: 37 nM
- EC50 [4]: 58 nM
- solubility [5]: < 0.5 µM

SMILES: COP(=O)(c1cc(C)cc(C)c1)c1c(C(N)=O)[nH]c2ccc(Cl)cc12 (stereo unspecified)
- EC50 [1]: 1 nM
- EC50 [2]: 15 nM
- EC50 [3]: 4 nM
- EC50 [4]: 238 nM
- solubility [5]: 0.9 µM (≈ 0.339 µg/mL)

SMILES: COc1cc(C)cc(P(=O)(OC)c2c(C(N)=O)[nH]c3ccc(Cl)cc23)c1 (stereo unspecified)
- EC50 [1]: 0.4 nM
- EC50 [2]: 9 nM
- EC50 [3]: 23 nM
- EC50 [4]: 663 nM

SMILES: COP(=O)(c1ccc(C)c(C)c1)c1c(C(N)=O)[nH]c2ccc(Cl)cc12 (stereo unspecified)
- EC50 [1]: 0.2 nM
- EC50 [2]: 22.9 nM
- EC50 [3]: 35 nM
- EC50 [4]: 792 nM

SMILES: COP(=O)(c1cc(C)cc(Br)c1)c1c(C(N)=O)[nH]c2ccc(Cl)cc12 (stereo unspecified)
- EC50 [1]: 3 nM
- EC50 [2]: 6 nM
- EC50 [3]: 25 nM
- EC50 [4]: 368 nM

SMILES: COP(=O)(c1cccs1)c1c(C(N)=O)[nH]c2ccc(Cl)cc12 (stereo unspecified)
- EC50 [1]: 0.3 nM
- EC50 [2]: 3.4 nM
- EC50 [3]: 8.6 nM
- EC50 [4]: > 1000 nM

SMILES: COP(=O)(c1cccc(-n2cccn2)c1)c1c(C(N)=O)[nH]c2ccc(Cl)cc12 (stereo unspecified)
- EC50 [1]: 4.5 nM
- EC50 [2]: 59 nM
- EC50 [3]: 102 nM
- EC50 [4]: > 1000 nM

SMILES: COP(=O)(c1cc(C)cc(Cl)c1)c1c(C(N)=O)[nH]c2ccc(Cl)cc12 (stereo unspecified)
- EC50 [1]: 1.1 nM
- EC50 [2]: 5.6 nM
- EC50 [3]: 18.8 nM
- EC50 [4]: 114 nM

SMILES: COP(=O)(c1cc(Cl)cc(Cl)c1)c1c(C(N)=O)[nH]c2ccc(Cl)cc12 (stereo unspecified)
- EC50 [1]: 0.3 nM
- EC50 [2]: 1.7 nM
- EC50 [3]: 19.9 nM
- EC50 [4]: 248 nM

SMILES: COP(=O)(c1cc(C)cc(/C=C/C#N)c1)c1c(C(N)=O)[nH]c2ccc(Cl)cc12 (single isomer, unassigned; form 1) [FOSDEVIRINE]
- EC50 [1]: 1 nM
- EC50 [2]: 1.3 nM
- EC50 [3]: 2.8 nM
- EC50 [4]: 11 nM
- solubility [5]: 20 µM (≈ 8.28 µg/mL)
- Cmax [6]: 88 ng/mL
- Cmax [7]: 25 ng/mL
- Cmax [8]: 290 ng/mL
- Cmax [9]: 18 ng/mL
- Cmax [10]: 1460 ng/mL
- Cmax [11]: 945 ng/mL
- Tmax [12]: 3 h
- half-life [13]: 0.2 h
- half-life [14]: 5.9 h
- half-life [15]: 3.9 h
- half-life [16]: 2.4 h
- half-life [17]: 2 h
- half-life [18]: 3.1 h
- clearance [19]: 1.18 mL/min/kg
- clearance [20]: 30.5 mL/min/kg
- clearance [21]: 5.5 mL/min/kg
- bioavailability [22]: 4%
- bioavailability [23]: 42%
- half-life [24]: 0.283 h
- half-life [25]: 0.35 h
- half-life [26]: 0.867 h
- Ratio EC50 [27]: 30
- Ratio EC50 [28]: 4

SMILES: COP(=O)(c1cc(C)cc(F)c1)c1c(C(N)=O)[nH]c2ccc(Cl)cc12 (stereo unspecified)
- EC50 [1]: 0.2 nM
- EC50 [2]: 3.4 nM
- EC50 [3]: 0.5 nM
- EC50 [4]: 69 nM
- solubility [5]: 1.7 µM (≈ 0.647 µg/mL)
